Experimental data from ChEMBL document CHEMBL1141245, “Discovery of novel 1-arylmethyl pyrrolidin-2-yl ethanol amines as calcium-sensing receptor antagonists” (Bioorg Med Chem Lett, 2005).
pIC50: −log10 of the molar value.

The compounds below were run against T1, Extracellular calcium-sensing receptor (Homo sapiens, UniProt P41180) (assay: Inhibition of intracellular calcium release in human TT cells containing calcium-sensing receptor by FLIPR).
T1 sequence (P41180 whole entry): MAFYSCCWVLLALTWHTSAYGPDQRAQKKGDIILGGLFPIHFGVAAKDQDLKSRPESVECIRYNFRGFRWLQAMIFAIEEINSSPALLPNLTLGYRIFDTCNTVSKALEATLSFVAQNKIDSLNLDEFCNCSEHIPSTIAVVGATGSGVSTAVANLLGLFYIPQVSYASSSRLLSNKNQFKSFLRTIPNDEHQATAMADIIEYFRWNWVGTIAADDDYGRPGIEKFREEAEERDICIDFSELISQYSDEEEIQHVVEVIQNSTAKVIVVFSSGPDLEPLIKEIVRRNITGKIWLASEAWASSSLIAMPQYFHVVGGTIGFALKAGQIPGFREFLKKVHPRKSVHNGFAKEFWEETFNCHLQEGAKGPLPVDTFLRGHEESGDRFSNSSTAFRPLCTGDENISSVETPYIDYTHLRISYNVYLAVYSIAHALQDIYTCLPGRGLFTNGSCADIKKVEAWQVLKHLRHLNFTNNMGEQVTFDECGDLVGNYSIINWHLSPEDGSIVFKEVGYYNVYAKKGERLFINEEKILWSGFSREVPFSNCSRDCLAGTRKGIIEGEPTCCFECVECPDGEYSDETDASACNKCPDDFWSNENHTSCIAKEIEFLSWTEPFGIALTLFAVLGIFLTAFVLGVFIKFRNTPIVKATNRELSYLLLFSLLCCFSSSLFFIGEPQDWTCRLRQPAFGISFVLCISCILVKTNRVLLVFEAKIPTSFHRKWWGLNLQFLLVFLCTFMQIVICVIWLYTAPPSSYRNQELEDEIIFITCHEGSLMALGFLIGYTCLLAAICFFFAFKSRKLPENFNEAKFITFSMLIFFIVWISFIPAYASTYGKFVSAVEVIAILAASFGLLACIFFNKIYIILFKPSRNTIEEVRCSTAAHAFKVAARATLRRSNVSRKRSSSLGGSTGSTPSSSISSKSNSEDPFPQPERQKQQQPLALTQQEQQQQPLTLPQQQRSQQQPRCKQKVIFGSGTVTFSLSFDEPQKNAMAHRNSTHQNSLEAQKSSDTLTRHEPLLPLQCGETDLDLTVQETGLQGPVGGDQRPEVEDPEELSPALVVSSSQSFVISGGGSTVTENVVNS
Type: functional, cell-based
In short: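 Fluorescence-based intracellular Ca2+ mobilization, read on FLIPR, in human TT cells carrying endogenous calcium-sensing receptor. IC50 values are means of two experiments.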

CC(C)(Cc1ccc2ccccc2c1)NC[C@H](O)COc1cccc(Cl)c1C#N and CC(C)(Cc1ccc2ccccc2c1)NC[C@@H](O)COc1cccc(Cl)c1C#N are the same in pIC50: 7.30 for the first, 7.30 for the second.

First: CC(C)(Cc1ccc2ccccc2c1)NC[C@@H](O)[C@H]1CCCN1Cc1cccc(F)c1O
Second: CC(C)(Cc1ccc2ccccc2c1)NC[C@@H](O)[C@H]1CCCN1Cc1cccc(F)c1F
The pIC50 of the first is 0.41 log units higher: 6.85 for the first, 6.44 for the second.

Compared with CC(C)(Cc1ccc2ccccc2c1)NC[C@@H](O)COc1ccccc1C#N, CC(C)(Cc1cc2ccccc2[nH]1)NC[C@H](O)COc1ccccc1C#N is 0.52 log units lower in pIC50: 7.52 for the first, 7.00 for the second. The first is the more potent here.

CC(C)(Cc1ccc2ccccc2c1)NC[C@@H](O)[C@H]1CCCN1Cc1ccccc1[N+](=O)[O-] and CC(C)(Cc1ccc2ccccc2c1)NC[C@@H](O)[C@H]1CCCN1Cc1cccc([N+](=O)[O-])c1O are within 0.2 log units of each other in pIC50: 6.80 for the first, 6.85 for the second.

Going from CC(C)(Cc1ccc2ccccc2c1)NC[C@@H](O)[C@H]1CCCN1Cc1ccccc1O to CC(C)(Cc1ccc2ccccc2c1)NC[C@@H](O)[C@H]1CCCN1Cc1ccccc1C#N, the pIC50 rises from 6.01 to 6.47 (0.46 log units).

First: CC(C)(Cc1ccc2ccccc2c1)NC[C@@H](O)[C@H]1CCCN1Cc1cccc(Cl)c1C#N
Second: CC(C)(Cc1ccc2ccccc2c1)NC[C@H](O)[C@H]1CCCN1Cc1ccccc1C#N
The pIC50 of the first is 0.72 log units higher: 6.62 for the first, 5.90 for the second. The first is the more potent here.

Compared with COc1ccc(CC(C)(C)NC[C@H](O)COc2cccc(OC)c2)cc1, COc1ccc(CC(C)(C)NCC(O)COc2ccc(S(C)(=O)=O)c(C)c2)cc1 (centres undefined) is 0.92 log units lower in pIC50: 5.86 for the first, 4.94 for the second.

N#Cc1c(Cl)cccc1OC[C@H](O)CNc1ccc2ccccc2c1 and N#Cc1c(Cl)cccc1OC[C@H](O)CNCCc1ccc2ccccc2c1 are within 0.2 log units of each other in pIC50: 5.34 for the first, 5.41 for the second.

Going from CC(C)(Cc1ccc2ccccc2c1)NC[C@@H](O)[C@H]1CCCN1C(=O)c1cccc(C#N)c1 to CC(C)(Cc1ccc2ccccc2c1)NC[C@@H](O)[C@H]1CCCN1Cc1cccc(C#N)c1, the pIC50 rises from 5.07 to 6.72 (1.65 log units). The second is the more potent here.

First: CC(C)(Cc1ccc(F)cc1)NC[C@@H](O)CSc1cccc(Cl)c1Cl
Second: CC(C)(Cc1ccc(F)cc1)NC[C@@H](O)COc1cccc(Cl)c1C#N
The pIC50 of the first is 1.01 log units lower: 5.21 for the first, 6.22 for the second. The second is the more potent here.

Compared with CC(C)(Cc1ccc2ccccc2c1)NC[C@@H](O)[C@H]1CCCN1Cc1cccc(C(=O)O)c1, CC(C)(Cc1ccc2ccccc2c1)NC[C@@H](O)[C@H]1CCCN1Cc1cccc(O)c1 is 0.78 log units higher in pIC50: 5.16 for the first, 5.94 for the second.

COc1cccc(CN2CCC[C@@H]2[C@H](O)CNC(C)(C)Cc2ccc3ccccc3c2)c1O and COc1cccc(CN2CCC[C@@H]2[C@H](O)CNC(C)(C)Cc2ccc3ccccc3c2)c1 are within 0.2 log units of each other in pIC50: 5.81 for the first, 5.92 for the second.

First: CC(C)(Cc1ccc2ccccc2c1)NC[C@@H](O)[C@H]1CCCN1Cc1cccc([N+](=O)[O-])c1
Second: CC(C)(Cc1ccc2ccccc2c1)NC[C@@H](O)[C@H]1CCCN1Cc1ccc([N+](=O)[O-])cc1
The pIC50 of the first is 0.75 log units higher: 6.85 for the first, 6.10 for the second.

Going from CC(C)(Cc1csc2ccccc12)NC[C@@H](O)[C@H]1CCCN1Cc1cccc(C#N)c1 to CC(C)(Cc1cc2ccccc2s1)NC[C@@H](O)[C@H]1CCCN1Cc1cccc(C#N)c1, the pIC50 rises from 6.00 to 6.57 (0.57 log units).

Compared with CC(C)(Cc1cc2ccccc2[nH]1)NC[C@@H](O)[C@H]1CCCN1Cc1cccc(C#N)c1, CC(C)(Cc1nc2ccccc2[nH]1)NC[C@@H](O)[C@H]1CCCN1Cc1cccc(C#N)c1 is 0.81 log units lower in pIC50: 6.36 for the first, 5.55 for the second. The first is the more potent here.

CC(C)(Cc1ccc2ccccc2c1)NC[C@@H](O)[C@H]1CCCN1Cc1cccc(-c2ccccc2)c1 and CC(C)(Cc1ccc2ccccc2c1)NC[C@@H](O)[C@H]1CCCN1Cc1cccc(Br)c1 are within 0.2 log units of each other in pIC50: 5.61 for the first, 5.80 for the second.

Compared with CC(C)(Cc1ccc(F)cc1)NC[C@@H](O)COc1ccc(OC(F)(F)F)cc1, CC(C)(Cc1ccccc1)NC[C@H](O)COc1ccccc1S(C)(=O)=O is 0.45 log units lower in pIC50: 5.48 for the first, 5.03 for the second. The first is the more potent here.

Compared with CC(C)(Cc1ccc2ccccc2c1)NC[C@@H](O)[C@H]1CCCN1Cc1ccc(C#N)cc1, CC(C)(Cc1ccc2ccccc2c1)NC[C@@H](O)[C@H]1CCCN1Cc1cccc(F)c1 is 0.48 log units lower in pIC50: 6.60 for the first, 6.12 for the second. The first is the more potent here.

Going from CC(C)(Cc1nc2ccccc2s1)NC[C@@H](O)[C@H]1CCCN1Cc1cccc(C#N)c1 to COc1ccc(CC(C)(C)NC[C@@H](O)[C@H]2CCCN2Cc2cccc(C#N)c2)cc1, the pIC50 falls from 5.87 to 5.57 (0.30 log units). The first is the more potent here.

Compared with CN(C[C@@H](O)COc1cccc(Cl)c1C#N)C(C)(C)Cc1ccc2ccccc2c1, CC(C)(Cc1ccc2ccccc2c1)NCCCOc1cccc(Cl)c1C#N is 0.51 log units lower in pIC50: 6.57 for the first, 6.06 for the second.

CC(C)(Cc1cc2ccccc2s1)NC[C@H](O)COc1ccccc1C#N was tested, and the pIC50 was 7.22.

The compounds below were run against T2, Extracellular calcium-sensing receptor (Rattus norvegicus, UniProt P48442) (assay: Inhibition of extracellular calcium-induced inositol triphosphate generation in rat MTC cells expressing calcium-sensing receptor).
T2 sequence (P48442 whole entry): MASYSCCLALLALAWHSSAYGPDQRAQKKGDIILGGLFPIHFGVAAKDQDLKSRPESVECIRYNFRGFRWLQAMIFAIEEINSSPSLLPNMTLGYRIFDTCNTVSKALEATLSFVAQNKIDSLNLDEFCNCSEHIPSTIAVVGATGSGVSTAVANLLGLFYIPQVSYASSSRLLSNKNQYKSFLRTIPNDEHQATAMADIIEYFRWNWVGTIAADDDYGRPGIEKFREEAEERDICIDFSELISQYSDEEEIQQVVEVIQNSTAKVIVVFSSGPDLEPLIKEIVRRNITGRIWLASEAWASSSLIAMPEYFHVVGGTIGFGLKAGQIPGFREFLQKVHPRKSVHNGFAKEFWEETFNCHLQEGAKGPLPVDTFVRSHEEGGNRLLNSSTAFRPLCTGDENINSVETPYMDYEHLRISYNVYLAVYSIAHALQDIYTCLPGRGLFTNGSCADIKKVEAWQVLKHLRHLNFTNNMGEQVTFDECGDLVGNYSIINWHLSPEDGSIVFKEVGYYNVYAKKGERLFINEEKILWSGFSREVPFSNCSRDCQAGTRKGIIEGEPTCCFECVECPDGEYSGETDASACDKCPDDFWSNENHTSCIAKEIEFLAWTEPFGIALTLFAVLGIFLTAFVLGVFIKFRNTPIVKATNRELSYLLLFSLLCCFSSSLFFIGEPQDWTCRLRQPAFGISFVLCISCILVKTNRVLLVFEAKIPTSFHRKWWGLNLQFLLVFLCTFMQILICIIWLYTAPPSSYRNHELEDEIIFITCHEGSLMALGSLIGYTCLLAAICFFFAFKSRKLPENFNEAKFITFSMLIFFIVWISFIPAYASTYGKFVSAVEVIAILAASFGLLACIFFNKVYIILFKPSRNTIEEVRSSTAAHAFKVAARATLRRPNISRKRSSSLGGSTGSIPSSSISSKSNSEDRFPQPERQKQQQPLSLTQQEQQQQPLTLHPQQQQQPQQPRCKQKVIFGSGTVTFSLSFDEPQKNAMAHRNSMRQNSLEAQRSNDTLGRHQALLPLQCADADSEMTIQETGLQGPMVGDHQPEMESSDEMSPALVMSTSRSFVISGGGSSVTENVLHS
Type: functional, cell-based

CC(C)(Cc1ccc2ccccc2c1)NC[C@@H](O)[C@H]1CCCN1Cc1cccc(F)c1O and CC(C)(Cc1ccc2ccccc2c1)NC[C@@H](O)[C@H]1CCCN1Cc1cccc(C#N)c1 are within 0.2 log units of each other in pIC50: 5.59 for the first, 5.66 for the second.

For CC(C)(Cc1ccc2ccccc2c1)NC[C@@H](O)COc1cccc(Cl)c1C#N, the pIC50 was 6.28.
